Assay results from different studies.
Compare with care: the assays were run in different laboratories.
Target: Citron Rho-interacting kinase (CIT, Homo sapiens, UniProt O14578)

| Structure (SMILES) | read-out | method | tested at | remaining binding [%] |
| --- | --- | --- | --- | --- |
| COc1ncc2cc3ccccc3nc2c1C#N | cell-free assay | competition with immobilised ligand | 5 µM | 40 |
| F[C@@H]1CCN(c2nccc(-c3cnn4ncccc34)n2)C1 | binding |  | 1 µM | 75 |
| CC(=O)c1c(NS(C)(=O)=O)c2cc(-c3ccc(Cl)cc3)c(-c3ccc(Cl)cc3Cl)nc2n(C)c1=O | cell-free assay | competition with immobilised ligand | 1 µM | 96 |
| N[C@@H]1CCN(c2nccc(-c3cnn4ncccc34)n2)C1 | binding |  | 1 µM | 99 |
| Nc1ncc2c(n1)-c1c([nH]c3ccc(C#CC4CC4)cc13)CCCC2 | binding | competition with immobilised ligand | 1 µM | 88 |
| FC(F)(F)Oc1cccc(-c2cnc3ccc(-c4ccncc4)nn23)c1 | cell-free assay | competition with immobilised ligand | 5 µM | 34 |
| CN(C)c1ncc(F)c(-c2cnn3ncccc23)n1 | binding |  | 1 µM | 100 |
| CS(=O)(=O)c1cc(C2(NC(=O)c3cncc4c3cnn4-c3ccc(F)cc3)CC2)ccn1 | cell-free assay | competition with immobilised ligand | 1 µM | 100 |
| O=C(NCCCN1CCOCC1)c1ccc(Nc2ncc(Cl)c(-c3ccc(Cl)s3)n2)cc1 | binding | competition with immobilised ligand | 1 µM | 63 |
| Cc1cnn2ncc(-c3ccnc(N(C)C)n3)c2c1 | binding |  | 1 µM | 82 |
| COc1cnc(Nc2cccc(S(N)(=O)=O)c2)nc1N1CCN(c2ccccc2)C(=O)C1 | binding | competition with immobilised ligand | 1 µM | 100 |
| COc1ccnn2ncc(-c3ccnc(N(C)C)n3)c12 | binding |  | 1 µM | 95 |
| c1ccc(N2CCN(Cc3nc4ccccc4[nH]3)CC2)nc1 | binding | competition with immobilised ligand | 1 µM | 88 |
| Cc1cnc(Nc2ccc(C(=O)N3CCC(N4CCCC4)CC3)cc2)nc1-c1cc2ccccc2s1 | binding | competition with immobilised ligand | 1 µM | 65 |
| O=C(Nc1c[nH]nc1C(=O)NC1CCNCC1)c1cc(F)cc(F)c1 | binding | competition with immobilised ligand | 1 µM | 100 |
| COc1cccc(CNC(=O)c2nc3scc(COCc4ccc(C(=O)O)cc4)c3c(=O)[nH]2)c1 | cell-free assay | competition with immobilised ligand | 1 µM | 100 |
| O=C(c1ccc(Nc2ncc(Cl)c(-c3ccc(Cl)s3)n2)cc1)N1CCC(N2CCCC2)CC1 | binding | competition with immobilised ligand | 1 µM | 30 |
| CNC(=O)[C@@H]1CC[C@@H](n2c(-c3ccc4cnccc4c3)nc3ccc(C(=O)NCc4cccc(C(N)=O)c4)cc32)C1 | binding | competition with immobilised ligand | 1 µM | 100 |
| CCOC(=O)c1cc2cc(-c3cc(C(=O)NCc4ccc(C(=O)O)cc4)nn3C)ccc2[nH]1 | cell-free assay | competition with immobilised ligand | 0.1 µM | 100 |
